Reference: ChEMBL document CHEMBL4513216, “Probing the Open Global Health Chemical Diversity Library for Multistage-Active Starting Points for Next-Generation Antimalarials” (ACS Infect Dis, 2020)

Experiment: Toxicity liver stage against HepG2, at 10uM
Assay type: cell-based
Set-up: test concentration 10 uM, cell line HepG2-A16-CD81EGFP
Conditions: human, HepG2-A16-CD81EGFP cells; read-out: INHIBITION
Outline: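 Uninfected HepG2-A16-CD81EGFP cells, 3 × 10^3 per well, 1536-well, plated on prespotted compound at 10 μM final, parasite-free screening media added to match infected plates; puromycin 10 μM positive, DMSO 0.5% negative; run in parallel with 48 h PbLuc assay at 37 °C, 5% CO2; viability by CellTiter-Glo luminescence, normalized to controls.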

SMILES	cytotoxicity at 10 µM
Cn1c2ccc(F)cc2c2ncn(CCN3CCOCC3)c(=O)c21	18.2%
CCn1cnnc1CNc1nc(C)nc2scc(CC(C)C)c12	-3.17%
CC(C)(C)c1cc(C[C@H]2CNCC[C@H]2CC(=O)Nc2ccccc2)no1	-2.4%
CC(C)(O)CN1CC(C)(C)CN(C(=O)CCc2ccccc2)CC1=O	2.37%
CC(=O)N1CC[C@@]2(O)CCCC[C@H]2[C@@H]1c1ccccc1	2.41%
CCOc1c(C(N)=O)cn(C)c1-c1nc2cc(NC(C)=O)ccc2n1C	-46.9%
CCSc1nc(N)c(NC(=O)c2ccc(OC)c(OC)c2)c(=O)[nH]1	-6.24%
CC(C)CSc1ccc(-n2cccn2)nn1	-218%
COc1ccccc1C(=O)NCC(c1cccn1C)N1CCOCC1 (stereo unspecified)	7.11%
Cn1cnc(S(=O)(=O)NCC2(O)CCc3ccccc32)c1 (stereo unspecified)	11.6%
O=C(NCc1cc(C2CC2)n(C2CCCC2)n1)C1CC1	2.16%
Cc1oncc1C(=O)N1CC2CC1(C(=O)N(C)C)C2	-0.95%
O=C(C1CCCO1)N1CCC2(CC1)COCCN2CC1CC1 (stereo unspecified)	2.79%
O=C1COc2ccc(S(=O)(=O)NCc3ccccc3)c3c2N1CCC3	-7.48%
CC(C)CCn1nc(CNc2ccc(Br)cc2)nc1O	9.84%
CN(C)CCNC(=O)c1ccccc1NC(=O)c1cc(Cl)ccc1Cl	-1.02%
CN1CC(Oc2ccccc2)=NC(SCC(=O)Nc2ccc(Cl)cc2)=N1	-10.2%
CCCNC(=O)c1nn(CC)cc1NC(=O)c1cn(C)nc1C	-5.63%
Cc1nn(C)c2cnn(CC(=O)NCc3ccc(F)cc3)c12	8.27%
CC(O)c1cccc(Nc2nc(NCCO)c3ccccc3n2)c1 (stereo unspecified)	18.4%
CCn1nccc1CNC(=O)Cn1cc2c(n1)c(C)nn2C(C)C	-4.7%
c1cncc(CNc2ccccc2-c2nn[nH]n2)c1	9.35%
O=C1CO[C@H]2CN(Cc3cccc(F)c3F)C[C@@H]2N1C1CCOCC1	-12.3%

SMILES	cytotoxicity at 10 µM
Cc1cc(C)nc(Nc2cccc(C3CCCN(S(C)(=O)=O)C3)n2)n1 (stereo unspecified)	-9.62%
Cc1cc(C(=O)N2CCCC2c2nc(C)cc(O)n2)on1 (stereo unspecified)	-15.2%
COCCN1CCC(Cc2cncc(-c3ccc(C(=O)O)cc3)n2)C1 (stereo unspecified)	-0.413%
CC1(C(=O)N2CCOCC2)CN(Cc2ccccn2)CCO1 (stereo unspecified)	2.86%
Cc1noc2nc(C3CCN(Cc4ccncc4)CC3)cc(C(F)F)c12	6.54%
c1c[nH]c2nc(C3CCCNC3)nc-2c1 (stereo unspecified)	8.35%
Cc1cc(C2CCCN2C(=O)COc2ccc(CC#N)cc2)no1 (stereo unspecified)	-38.9%
COc1ccccc1C(C#N)NC(=O)c1cccc2c1oc(=O)n2C (stereo unspecified)	3.3%
Cn1cc(-c2ncc(C(=O)NCCCn3ccccc3=O)s2)cn1	4.13%
O=C(c1cc(C2CC2)nc2onc(-c3ccccc3)c12)N1CC(O)C1	-50.5%
COc1ccc2c(c1)CCCN2C(=O)NC1CCCCNC1=O (stereo unspecified)	-139%
CC(C)c1noc(CCC(=O)NCC(c2ccco2)N2CCCC2)n1 (stereo unspecified)	-9.71%
CN1CCCC(N(C)C(=O)c2ccc(NC(=O)c3cc[nH]n3)cc2)C1 (stereo unspecified)	0.624%
CC(C)CC(NCc1ccsc1)c1ccccn1 (stereo unspecified)	-2.56%
Cc1nc(CNCC2CNc3ccnn3C2)cs1 (stereo unspecified)	-8.71%
Cc1cccc(N2CCN(CCS(=O)(=O)c3ccc(Br)cc3)CC2)c1C	21.9%
Cc1nn(C)c2ncc(S(=O)(=O)N3CCCC(C)CC3)cc12 (stereo unspecified)	2.6%
COc1cc(CN(C)C(=O)NCCC(=O)NC2CCCC2)ccc1SC	-8.9%
Cc1ccc(C2COCCN2C(=O)c2ccc(F)c(F)c2)o1 (stereo unspecified)	4.96%
CCOc1ccccc1N(C)C(=O)c1cscn1	-0.704%
CC(C)(C)c1noc(OCC(=O)NCC(F)(F)F)n1	8.81%
CCS(=O)(=O)CCNC(=O)C1(c2cccc(Cl)c2)CC1	-4%
Cc1nc(C(=O)N(C)CC2CC2)nn1-c1ccccc1C(C)C	5.38%

SMILES	cytotoxicity at 10 µM
CCc1nnc(CN2CCCC(Cn3nc(C)nc3C)C2)o1 (stereo unspecified)	6.81%
CCOc1ncccc1C(=O)NCC(O)c1ccc(F)c(F)c1 (stereo unspecified)	9.45%
CC(C)NC(=O)NCC(Cc1ccc(F)cc1)C(N)=O (stereo unspecified)	12.8%
CC(C)c1nnc2n1CC(CNCc1cccnc1)CC2 (stereo unspecified)	6.59%
COc1ccc(F)cc1CSCC(=O)N(C)C1CC1	0.611%
O=S(=O)(C/C=C/c1ccccc1)Cc1nc(C2CC2)no1	-12.4%
Cc1cc(CNC(=O)CN2CCN(C(=O)OC(C)(C)C)CC2)ccc1F	-11.2%
CC(C)N(C)C(=O)c1ccc(CNc2ncc(C#N)cc2Cl)cc1	15.9%
Cc1nn(C)c2ncc(CN3CCCCCC3)cc12	0.106%
CCOc1cc(F)ccc1NC(=O)NCC(c1cnn(C)c1)N(C)C (stereo unspecified)	5.09%
CN1CC(C(=O)NCc2cccnc2OCC(F)(F)F)CC1=O (stereo unspecified)	-6.6%
CC1CN(C(=O)CCc2cc(Br)cs2)CCO1 (stereo unspecified)	-8.48%
O=S(=O)(Cc1ccccc1F)NC(CO)c1ccco1 (stereo unspecified)	6.6%
CCc1ccc(C(=O)N2CCCC(n3cncn3)C2)o1 (stereo unspecified)	-9.78%
O=C1CO[C@@H]2CN(S(=O)(=O)c3ccccc3F)C[C@H]2N1	0.0416%
Cc1ccc2c(c1)C1(CCN(C(N)=O)CC1)CN2CC1CC1	-109%
CNC(=O)CC1CC2(CCNCC2)c2cc(F)ccc21 (stereo unspecified)	-107%
CS(=O)(=O)N[C@@H]1CCN(Cc2cccnc2)[C@H]1Cc1cccnc1	-70.2%
CCN1Cc2c(C(=O)NC)ncn2-c2ccccc2S1(=O)=O	-73%
O=S(=O)(c1ccccc1)N1CC[C@]2(C[C@@H](OCC3CC3)CO2)C1	-81.3%
Nc1ccnc(N2CCCC(CO)(Cc3cccc(Cl)c3)C2)n1 (stereo unspecified)	0.528%
Cc1nc(CCCNC(=O)C2CC(=O)N(C3CCCC3)C2)sc1C (stereo unspecified)	3.01%
CCNC(=O)CN1CCCC(c2ccc(C(=O)O)cc2)C1 (stereo unspecified)	8.57%

SMILES	cytotoxicity at 10 µM
CC(C)[C@H]1CN(Cc2nccn2C)C[C@@H]1NC(=O)COCC(N)=O	-0.0298%
CCCN1CC(NC(=O)Nc2nc(C)n(C(C)C)n2)CC1=O (stereo unspecified)	-3.04%
CCOCc1nc(-c2ccc(F)cc2Cl)n(C)n1	-10.2%
CNc1cc(C)nc(N2C[C@H](NC(=O)C3CCOCC3)[C@@H](C3CC3)C2)n1	4.41%
Cc1noc(C)c1CN(C)C(=O)c1cnc(C2CC2)nc1O	-4.65%
C[C@@H]1CN(C2CCN(Cc3nn(C)c4cccc(Cl)c34)CC2)C[C@H](C)O1	-6.48%
Cc1csc2ncn(C(C)Cc3cccnc3)c(=O)c12 (stereo unspecified)	6.9%
CN(Cc1n[nH]c(=O)n1Cc1ccco1)S(C)(=O)=O	-1.25%
Cc1cc(CN(C)C(=O)C(c2ccccc2C)N(C)C)on1 (stereo unspecified)	3.65%
COc1ccc([C@@H]2CN(C(=O)CS(C)(=O)=O)C[C@H]2NC(C)=O)cc1	0.541%
CSc1nc(C)cc(N2CCC(c3ncc[nH]3)CC2)n1	-10.6%
O=C(c1cccnc1N1CCOC(c2ccc(F)cc2)C1)N1CCCC1 (stereo unspecified)	8.04%
CNC(=O)C(C)(C)NC(=O)c1cc(COc2cccc(C(C)=O)c2)[nH]n1	3.69%
O=c1[nH]c(-c2ccccc2F)nc2c1CCNC2	-2.72%
CCc1ccc2nc(-c3cnn(C)c3)cc(C(=O)N3CCOCC3)c2c1	-2.96%
CSCCCN1CCC[C@]2(C(=O)O)CN(c3cnccn3)CC[C@@H]12	8.26%
Cn1cccc1-c1cc(C(=O)N2CC(c3cccnc3)C2)[nH]n1	-13.7%
CC(O)CN1CCC(CNCc2ccc(OC(F)(F)F)cc2)CC1 (stereo unspecified)	-13.6%
CCc1nc(C2CCCN(C(=O)c3c(C)noc3C)C2)no1 (stereo unspecified)	-12.8%
Cc1nnc2n1CCN(CCC(=O)Nc1sccc1C#N)C2	-2.28%
CCc1nnc2n1CCN(CC(=O)Nc1cc(C(C)(C)C)nn1C)C2	-5.77%
OC(COCc1ccc(Cl)cc1)CN1CCC(c2ccn[nH]2)CC1 (stereo unspecified)	-7.21%
CC(NC(=O)c1cccs1)C(=O)NCc1ccccc1CN1CCCC1 (stereo unspecified)	-14.2%

SMILES	cytotoxicity at 10 µM
Cc1ccc(NC2CCN(C(=O)COc3cccnc3)CC2)nn1	1.3%
CCOc1ncccc1C(=O)NCCN(CC)C1CC1	4.4%
O=C(c1ccn[nH]1)N1CCCC(n2cncn2)C1 (stereo unspecified)	1.56%
CCN(Cc1nc2c(cnn2C)c(=O)[nH]1)Cc1cccs1	1.49%
O=C1COc2c(cccc2C(=O)N2CCCCC2Cn2cccn2)N1 (stereo unspecified)	4.07%
COCCNc1ccc(CC2CCCNC2)cn1 (stereo unspecified)	7.29%
C=C(C)CN1CCN(Cc2cnc(-c3ccc(OC)cc3)nc2)CC1	-3.41%
COc1ccc(CNC(Cc2ccsc2)c2ccc(C)cn2)cc1OC (stereo unspecified)	-4.88%
CNC(=O)c1cccc(C2CNCCN2C(=O)c2cccc(F)c2)c1 (stereo unspecified)	-7.9%
O=C(c1ccco1)N1CCOC2(COCCN(c3ncccn3)C2)C1 (stereo unspecified)	-102%
COCCN1C(=O)CCC12CCCN(Cc1ccccc1F)C2 (stereo unspecified)	3.64%
CN(C)C(=O)[C@@H]1C[C@@H]2[C@@H](CCN2Cc2nccs2)O1	-1.42%
c1cnc(N2CCO[C@H]3CN(CC4CCOC4)C[C@H]32)cn1 (stereo partly specified)	-104%
c1nc(CNC2CCOCC2)c2n1CCCN(CC1CC1)C2	-69.1%
O=C(c1ccsc1)N1CCO[C@@H]2CN(Cc3ccco3)CC[C@@H]2C1	-98.6%
CCS(=O)(=O)N1C[C@@H](OCc2cccnc2)[C@H]2OCCC[C@H]21	3.6%
CC(C)CC(=O)NCCn1nc(C2CCNC2)c2cccnc21 (stereo unspecified)	-25%
COCC1CN(Cc2ccccn2)Cc2cn(C)nc21 (stereo unspecified)	-78.6%
O=C1Nc2ccccc2C12CCN(Cc1cccs1)CC2	-0.184%
